In publication PMC3411050 (The Journal of Biological Chemistry, 2012):
Read-outs that look alike come from different tables or passages of the source. Where no end group is shown, it is not given here.

Assays:
[1] = target: T1, T. californica nAChR (Tetronarce californica, UniProt P02710+P02712+P02714+P02718); format: binding, Torpedo californica; conditions: Torpedo nAChR, from two-site IC50 values
[2] = target: T2, 5-HT3AB receptor (Homo sapiens, UniProt O95264+P46098); experiment: Current recording on 5-HT3 receptors in Xenopus oocytes; format: cell-based; conditions: concentrations up to 10 μM
T2 sequence (P46098 24-478): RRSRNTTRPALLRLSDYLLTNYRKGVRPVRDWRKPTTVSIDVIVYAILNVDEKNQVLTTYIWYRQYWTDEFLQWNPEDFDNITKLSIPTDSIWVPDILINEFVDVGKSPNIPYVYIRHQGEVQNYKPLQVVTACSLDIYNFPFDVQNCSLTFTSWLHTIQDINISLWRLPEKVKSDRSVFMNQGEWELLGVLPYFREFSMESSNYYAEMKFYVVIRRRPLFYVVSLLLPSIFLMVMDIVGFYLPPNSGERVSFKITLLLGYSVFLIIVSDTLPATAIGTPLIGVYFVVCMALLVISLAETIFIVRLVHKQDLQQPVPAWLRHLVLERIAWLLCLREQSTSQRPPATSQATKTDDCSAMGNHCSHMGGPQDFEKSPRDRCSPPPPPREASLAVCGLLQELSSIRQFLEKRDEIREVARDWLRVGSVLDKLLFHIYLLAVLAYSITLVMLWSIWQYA
T2 sequence (O95264 22-441): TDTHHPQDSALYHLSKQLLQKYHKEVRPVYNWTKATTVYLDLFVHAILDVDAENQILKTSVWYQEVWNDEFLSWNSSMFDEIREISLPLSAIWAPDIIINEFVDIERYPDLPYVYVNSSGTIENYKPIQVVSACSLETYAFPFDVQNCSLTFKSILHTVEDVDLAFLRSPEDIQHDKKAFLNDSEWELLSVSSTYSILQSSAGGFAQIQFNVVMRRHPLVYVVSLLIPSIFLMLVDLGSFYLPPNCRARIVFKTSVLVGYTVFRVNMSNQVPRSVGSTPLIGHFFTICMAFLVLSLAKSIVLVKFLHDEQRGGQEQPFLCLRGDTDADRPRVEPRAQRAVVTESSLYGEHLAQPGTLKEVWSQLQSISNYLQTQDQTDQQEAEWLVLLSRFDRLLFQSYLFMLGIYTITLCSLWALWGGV
Summary of the method: (§1)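 Human 5-HT3A (with 5-HT3B for the heteromer) subunit cRNA was transcribed in vitro from cDNA and injected into Xenopus oocytes. Currents were recorded 1–4 days after injection.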

[3] = target: GABAA receptor α1β3γ2 (Rattus norvegicus, UniProt P18508+P62813+P63079); experiment: Two-electrode voltage clamp on recombinant GABAA receptors in Xenopus oocytes; format: cell-based; conditions: up to 100 μM
GABAA receptor α1β3γ2, sequence (P62813 28-455): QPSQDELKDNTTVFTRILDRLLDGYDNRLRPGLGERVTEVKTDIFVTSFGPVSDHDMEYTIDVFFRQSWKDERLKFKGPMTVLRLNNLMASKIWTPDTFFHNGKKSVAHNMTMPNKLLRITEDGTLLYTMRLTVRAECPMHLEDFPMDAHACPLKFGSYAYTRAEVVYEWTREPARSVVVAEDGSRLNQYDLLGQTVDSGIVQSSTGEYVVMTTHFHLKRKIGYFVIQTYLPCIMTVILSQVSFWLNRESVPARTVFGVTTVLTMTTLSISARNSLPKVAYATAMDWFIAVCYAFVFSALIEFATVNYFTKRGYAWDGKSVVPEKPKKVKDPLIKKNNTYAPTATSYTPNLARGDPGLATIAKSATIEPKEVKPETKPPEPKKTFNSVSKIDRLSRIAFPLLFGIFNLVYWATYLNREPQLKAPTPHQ
GABAA receptor α1β3γ2, sequence (P63079 26-473): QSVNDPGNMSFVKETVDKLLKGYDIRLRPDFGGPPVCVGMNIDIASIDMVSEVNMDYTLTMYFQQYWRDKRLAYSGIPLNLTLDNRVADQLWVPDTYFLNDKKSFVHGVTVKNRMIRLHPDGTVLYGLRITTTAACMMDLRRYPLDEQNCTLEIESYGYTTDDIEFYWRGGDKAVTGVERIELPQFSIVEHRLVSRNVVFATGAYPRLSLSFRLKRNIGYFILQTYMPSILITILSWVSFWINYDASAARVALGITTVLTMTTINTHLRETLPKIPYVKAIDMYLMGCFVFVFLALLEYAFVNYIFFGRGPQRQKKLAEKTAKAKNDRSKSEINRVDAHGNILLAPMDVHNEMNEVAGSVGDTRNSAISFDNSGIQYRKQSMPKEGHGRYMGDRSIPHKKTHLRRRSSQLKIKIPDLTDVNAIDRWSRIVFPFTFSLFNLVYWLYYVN
GABAA receptor α1β3γ2, sequence (P18508 39-466): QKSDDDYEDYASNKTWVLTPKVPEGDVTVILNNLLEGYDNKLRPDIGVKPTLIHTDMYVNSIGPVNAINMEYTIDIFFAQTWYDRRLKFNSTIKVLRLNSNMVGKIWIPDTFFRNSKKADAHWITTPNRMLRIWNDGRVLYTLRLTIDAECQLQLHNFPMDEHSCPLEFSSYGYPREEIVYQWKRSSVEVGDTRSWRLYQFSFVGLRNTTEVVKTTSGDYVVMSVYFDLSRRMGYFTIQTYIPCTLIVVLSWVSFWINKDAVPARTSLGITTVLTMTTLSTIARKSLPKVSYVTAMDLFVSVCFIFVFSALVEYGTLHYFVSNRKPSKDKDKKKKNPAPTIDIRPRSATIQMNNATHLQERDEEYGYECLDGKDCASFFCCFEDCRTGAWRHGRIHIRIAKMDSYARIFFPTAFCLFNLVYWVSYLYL

[4] = target: T3, 5-HT3A receptor (Homo sapiens, UniProt P46098); experiment: Current recording on 5-HT3 receptors in Xenopus oocytes; format: cell-based; conditions: concentrations up to 10 μM
T3 sequence (P46098 24-478): T2 sequence (P46098 24-478)
Summary of the method: as §1

[5] = target: human muscle-type nAChR, adult form (α1β1ϵδ) (Homo sapiens, UniProt P02708+P11230+Q04844+Q07001); format: cell-based; conditions: human muscle-type nAChR in oocytes; washing for 2 min
Summary of the method: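 Human α1, β1, δ and ε (adult) or γ (fetal) subunit cDNAs were injected into the oocyte nucleus, and two-electrode voltage clamp was run 2–3 days later. Cells received 5 s pulses of 5 μM ACh every 2 min. After stabilization, the test compound was applied at varied concentrations for at least 1 min, the ACh response was retested, and recovery was followed over several minutes.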

[6] = tested on: adult male mice of BALB/c line; experiment: Lethal effect of azemiopsin on mice; format: in vivo, mouse; conditions: intraperitoneal injection, solution in water, doses 2–10 mg/kg
Summary of the method: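 Adult male BALB/c mice (18–22 g) were kept on a 12/12-h light/dark cycle with food and water ad libitum. The test compound, dissolved in water, was given intraperitoneally at 2, 2.7, 4, 8 and 10 mg/kg body weight.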

[7] = target: GABAA receptor α2β3γ2 (Rattus norvegicus, UniProt P18508+P23576+P63079); experiment: Two-electrode voltage clamp on recombinant GABAA receptors in Xenopus oocytes; format: cell-based; conditions: up to 10 μM
GABAA receptor α2β3γ2, sequence (P23576 29-451): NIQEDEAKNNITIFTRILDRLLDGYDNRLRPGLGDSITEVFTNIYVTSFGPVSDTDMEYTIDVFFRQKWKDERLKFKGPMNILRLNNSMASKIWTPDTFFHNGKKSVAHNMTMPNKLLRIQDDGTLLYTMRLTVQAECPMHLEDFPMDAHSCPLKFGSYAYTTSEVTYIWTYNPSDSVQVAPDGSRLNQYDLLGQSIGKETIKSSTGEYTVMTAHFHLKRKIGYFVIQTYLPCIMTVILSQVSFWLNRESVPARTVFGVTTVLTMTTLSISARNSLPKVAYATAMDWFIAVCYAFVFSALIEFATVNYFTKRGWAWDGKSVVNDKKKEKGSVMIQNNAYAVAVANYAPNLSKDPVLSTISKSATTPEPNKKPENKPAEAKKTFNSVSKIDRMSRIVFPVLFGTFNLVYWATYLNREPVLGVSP
GABAA receptor α2β3γ2, sequence (P63079 26-473): as the sequence (P63079 26-473) above
GABAA receptor α2β3γ2, sequence (P18508 39-466): as the sequence (P18508 39-466) above

[8] = target: T4, Human α7 nAChR (Homo sapiens, UniProt P36544); conditions: read-out: IC50, inhibition of α-bungarotoxin binding; cited from earlier work
T4 sequence (P36544 23-502): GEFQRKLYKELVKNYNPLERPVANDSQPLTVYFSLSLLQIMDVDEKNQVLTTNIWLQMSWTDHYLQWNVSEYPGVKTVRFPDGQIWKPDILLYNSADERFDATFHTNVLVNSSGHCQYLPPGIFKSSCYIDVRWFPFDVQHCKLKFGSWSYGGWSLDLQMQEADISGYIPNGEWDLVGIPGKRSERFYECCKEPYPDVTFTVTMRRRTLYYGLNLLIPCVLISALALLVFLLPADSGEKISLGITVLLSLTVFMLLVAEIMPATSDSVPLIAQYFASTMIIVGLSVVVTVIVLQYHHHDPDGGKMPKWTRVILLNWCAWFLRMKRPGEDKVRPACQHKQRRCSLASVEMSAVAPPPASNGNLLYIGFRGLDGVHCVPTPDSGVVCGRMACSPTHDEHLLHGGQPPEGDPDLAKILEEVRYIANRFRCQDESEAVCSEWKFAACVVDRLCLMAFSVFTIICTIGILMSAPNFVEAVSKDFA

[9] = target: T1, T. californica nAChR; conditions: read-out: IC50, inhibition of α-bungarotoxin binding; cited from earlier work
[10] = target: T5, A. californica AChBP (Aplysia californica, UniProt Q8WSF8); conditions: read-out: IC50, inhibition of α-bungarotoxin binding
T5 sequence (Q8WSF8 18-236 limits assumed): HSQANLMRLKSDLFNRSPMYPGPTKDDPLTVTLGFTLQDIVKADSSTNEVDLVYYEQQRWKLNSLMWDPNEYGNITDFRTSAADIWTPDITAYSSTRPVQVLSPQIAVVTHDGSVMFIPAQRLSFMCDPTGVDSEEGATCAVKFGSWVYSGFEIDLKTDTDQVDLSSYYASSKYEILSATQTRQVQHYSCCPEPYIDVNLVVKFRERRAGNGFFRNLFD

[11] = target: L. stagnalis AChBP (Lymnaea stagnalis, UniProt P58154); conditions: read-out: IC50, inhibition of α-bungarotoxin binding
L. stagnalis AChBP, sequence (P58154 20-229): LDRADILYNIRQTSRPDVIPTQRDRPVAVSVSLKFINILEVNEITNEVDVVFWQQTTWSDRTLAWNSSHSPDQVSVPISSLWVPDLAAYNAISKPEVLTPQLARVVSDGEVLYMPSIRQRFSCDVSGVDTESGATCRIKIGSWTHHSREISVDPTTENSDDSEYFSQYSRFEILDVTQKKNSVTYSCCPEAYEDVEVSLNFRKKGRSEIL

[12] = target: T4, Human α7 nAChR; conditions: read-out: IC50, inhibition of α-bungarotoxin binding

T1 sequence (P02710 25-461): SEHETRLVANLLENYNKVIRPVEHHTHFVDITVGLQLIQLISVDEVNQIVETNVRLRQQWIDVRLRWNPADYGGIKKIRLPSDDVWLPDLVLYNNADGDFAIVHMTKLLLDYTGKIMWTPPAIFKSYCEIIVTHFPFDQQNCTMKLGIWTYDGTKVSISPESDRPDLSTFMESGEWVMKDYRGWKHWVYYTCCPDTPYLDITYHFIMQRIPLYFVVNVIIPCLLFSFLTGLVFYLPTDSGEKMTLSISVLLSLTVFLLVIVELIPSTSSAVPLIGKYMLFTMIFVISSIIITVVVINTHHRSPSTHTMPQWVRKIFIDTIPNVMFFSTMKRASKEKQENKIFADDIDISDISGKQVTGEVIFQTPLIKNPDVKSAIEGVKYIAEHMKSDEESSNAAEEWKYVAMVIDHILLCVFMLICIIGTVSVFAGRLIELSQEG
T1 sequence (P02712 25-493 partner): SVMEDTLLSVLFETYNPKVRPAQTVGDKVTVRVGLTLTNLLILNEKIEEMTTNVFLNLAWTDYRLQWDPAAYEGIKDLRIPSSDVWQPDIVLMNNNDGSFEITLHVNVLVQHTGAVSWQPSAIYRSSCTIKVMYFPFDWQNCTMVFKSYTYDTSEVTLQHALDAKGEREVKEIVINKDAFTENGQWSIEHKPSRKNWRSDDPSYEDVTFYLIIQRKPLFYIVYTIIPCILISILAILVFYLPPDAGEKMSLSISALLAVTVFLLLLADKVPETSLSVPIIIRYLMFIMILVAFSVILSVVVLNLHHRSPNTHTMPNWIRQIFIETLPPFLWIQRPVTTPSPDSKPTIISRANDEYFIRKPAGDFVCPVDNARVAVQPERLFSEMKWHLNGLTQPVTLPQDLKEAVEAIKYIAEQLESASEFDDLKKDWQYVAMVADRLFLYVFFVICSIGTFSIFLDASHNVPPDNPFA
T1 sequence (P02714 18-506): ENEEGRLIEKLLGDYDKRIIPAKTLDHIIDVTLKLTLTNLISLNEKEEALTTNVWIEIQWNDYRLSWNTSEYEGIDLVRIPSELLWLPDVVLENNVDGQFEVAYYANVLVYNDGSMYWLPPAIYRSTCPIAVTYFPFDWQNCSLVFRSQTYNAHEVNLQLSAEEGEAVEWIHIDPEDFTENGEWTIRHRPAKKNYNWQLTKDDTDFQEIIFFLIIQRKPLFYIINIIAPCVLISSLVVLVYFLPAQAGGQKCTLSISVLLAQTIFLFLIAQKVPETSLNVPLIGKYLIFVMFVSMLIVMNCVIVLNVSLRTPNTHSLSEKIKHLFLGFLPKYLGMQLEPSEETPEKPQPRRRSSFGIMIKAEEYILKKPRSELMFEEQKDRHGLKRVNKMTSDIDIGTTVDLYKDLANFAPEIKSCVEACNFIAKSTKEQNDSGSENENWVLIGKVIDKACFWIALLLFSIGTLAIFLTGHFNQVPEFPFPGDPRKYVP
T1 sequence (P02718 22-522): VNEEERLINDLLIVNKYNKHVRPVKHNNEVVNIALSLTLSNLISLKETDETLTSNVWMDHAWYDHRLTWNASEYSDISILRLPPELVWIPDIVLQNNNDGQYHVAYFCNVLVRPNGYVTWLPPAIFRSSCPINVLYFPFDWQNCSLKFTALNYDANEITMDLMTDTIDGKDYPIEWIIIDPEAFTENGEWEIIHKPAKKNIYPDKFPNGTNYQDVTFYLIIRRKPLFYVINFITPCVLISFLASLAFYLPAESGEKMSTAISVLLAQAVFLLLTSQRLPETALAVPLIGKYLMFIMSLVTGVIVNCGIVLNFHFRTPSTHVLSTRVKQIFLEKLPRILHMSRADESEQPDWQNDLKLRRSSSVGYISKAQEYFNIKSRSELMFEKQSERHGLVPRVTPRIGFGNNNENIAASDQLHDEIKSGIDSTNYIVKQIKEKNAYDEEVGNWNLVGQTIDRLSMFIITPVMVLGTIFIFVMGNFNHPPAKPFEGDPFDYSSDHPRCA

Q: For DNWWPKPPHQGPRPPRPRPKP [Azemiopsin], which “difference in the affinity between the two binding sites (α1/γ and α1/δ)” value [1] is on record?
A: Its value is 27 fold.

Q: What about the “effect at 5-HT3AB receptors” value [2] of the same substance?
A: Its value is “no effects”.

Q: And the “effect on GABAA receptor currents” value [3]?
A: The value was “no significant effects”.

Q: And the “effect at 5-HT3A receptors” value [4]?
A: The value was “no effects”.

Q: What about the “recovery of the ACh response after washing out the toxin” value [5] of the same substance?
A: The value was “complete recovery”.

Q: What about the LD50 [6] of the same substance?
A: The LD50 was 2.6 ± 0.3 mg/kg.

Q: And the “effect on GABAA receptor currents” value [7]?
A: The value was “no significant effects”.

Q: Which IC50 [8] does the source give for Neurotoxin II Naja oxiana here?
A: Its IC50 is greater than 4 µM.

Q: What about the IC50 [9] of the same substance?
A: The IC50 was 3 nM.

Q: Which results are given for α-Cobratoxin?
A: IC50 [10]: 58 ± 2 nM; IC50 [11]: 2 ± 0.2 nM; IC50 [12]: 105 ± 10 nM
